Published values collected from several papers.
Compare with care: the assays were run in different laboratories.
Target: Misshapen-like kinase 1 (MINK1, Homo sapiens, UniProt Q8N4C8)

| Structure (SMILES) | observed | method | concentration | remaining binding |
| --- | --- | --- | --- | --- |
| c1cnn2ncc(-c3ccnc(N4CCC45COC5)n3)c2c1 | binding |  | 1 µM | 68% |
| C=CC(=O)N1CCC(C(=O)NCC(=O)N2CCN(c3nc(-c4cnc(N)nc4C(F)F)nc(N4CCOCC4)n3)CC2)CC1 | binding | competition with immobilised ligand | 1 µM | 99% |
| CC(=O)C1=C(C)N(c2cccc(C(F)(F)F)c2)C(=O)N[C@@H]1c1ccc(C#N)nc1 | cell-free assay | competition with immobilised ligand | 1 µM | 100% |
| Cc1cnc(Nc2ccc(C(=O)N3CCC(N4CCCC4)CC3)cc2)nc1-c1cc2ccccc2s1 | binding | competition with immobilised ligand | 1 µM | 40% |
| CNCc1ccccc1-c1csc([C@H](C)Nc2nc(C)nc3cc(OC)c(OC)cc23)c1 | cell-free assay | competition with immobilised ligand | 1 µM | 88% |
| N[C@@H]1CCN(c2nccc(-c3cnn4ncccc34)n2)C1 | binding |  | 1 µM | 96% |
| CCN1CCN(Cc2ccc(C(=O)Nc3ccc(C)c(Oc4ccc5c(c4)CC(=O)N5)c3)cc2C(F)(F)F)CC1 | binding | competition with immobilised ligand | 1 µM | 100% |
| CN(C)C(=O)Cn1cc(-c2nc([C@@](C)(c3ccc(-c4cnc(N)nc4)cc3)C3CC3)no2)cn1 | cell-free assay | competition with immobilised ligand | 1 µM | 85% |
| CN(C)c1nccc(-c2cnn3ncccc23)n1 | binding |  | 1 µM | 81% |
| COc1cnc(Nc2cccc(S(N)(=O)=O)c2)nc1N1CCN(c2ccccc2)C(=O)C1 | binding | competition with immobilised ligand | 1 µM | 78% |
| O=C(NCC1CCOCC1)c1n[nH]cc1NC(=O)c1c(F)cccc1F | binding | competition with immobilised ligand | 1 µM | 77% |
| CSc1cccnc1N1CCN(Cc2nc3ccccc3[nH]2)CC1 | cell-free assay | competition with immobilised ligand | 1 µM | 89% |
| CC1CCCN1c1nccc(-c2cnn3ncccc23)n1 (stereo not shown) | binding |  | 1 µM | 90% |
| O=C(O)[C@H]1[C@H](Cn2nnc3ccccc3c2=O)CC[C@@H]1C(=O)c1ccc(OCCC2CCOCC2)cc1 | cell-free assay | competition with immobilised ligand | 1 µM | 100% |
| O=C(c1ccc(Nc2nccc(-c3cc4ccccc4s3)n2)cc1)N1CCC(N2CCCC2)CC1 | binding | competition with immobilised ligand | 1 µM | 57% |
| C[C@@H](c1ccc(-n2cnc3c(N)ncnc32)cc1)N1CCc2nn(C)c(Cc3ccccc3)c2C1=O | binding | competition with immobilised ligand | 0.1 µM | 88% |
| C[C@H]1CCN(c2nccc(-c3cnn4ncccc34)n2)C1 | binding |  | 1 µM | 71% |
| CNC(=O)[C@@H]1CC[C@@H](n2c(-c3ccc4cnccc4c3)nc3ccc(C(=O)NCc4cccc(C(N)=O)c4)cc32)C1 | binding | competition with immobilised ligand | 1 µM | 94% |
| Cc1cnn2ncc(-c3ccnc(N(C)C)n3)c2c1 | binding |  | 1 µM | 92% |
| O=C(c1ccc(Nc2ncc(Cl)c(-c3cc4ccccc4s3)n2)cc1)N1CCC(N2CCCC2)CC1 | binding | competition with immobilised ligand | 1 µM | 42% |
| CN(C)c1ncc(F)c(-c2cnn3ncccc23)n1 | binding |  | 1 µM | 80% |
| O=C(NC[C@@H]1[C@H]2CN(C(=O)OCc3cc(C(F)(F)F)cc(C(F)(F)F)c3)C[C@@H]12)c1ccc2[nH]nnc2c1 | cell-free assay | competition with immobilised ligand | 1 µM | 72% |
